Several values for one entry are separate records, joined by “and”; a condition that tells them apart may be missing. Equal values may be shown once. Where only a bound is given, the exact number is not on record here.

The text below walks through data of PMC3677025 (Pharmacological research : the official journal of the …, 2012).

For assay [1], the target named is T1, EphA4 (Mus musculus, UniProt Q03137). Kind of assay: ELISA, ephrin-A5 AP binding to immobilized EphA4 Fc. The method in brief: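 Mouse EphA4 Fc was captured at 1 μg/ml on protein A wells. Ephrin-A5 AP (~0.01 nM for IC50) from HEK293 supernatant was added with test compound for 2 h in TBST and read with p-nitrophenylphosphate, minus Fc-only background. For reversibility, compound was incubated 2 h, washed 30 min, then ephrin-A5 AP added for 1 h. For mode of inhibition, ephrin-A5 AP was titrated per compound concentration and fitted one-site; Ki came from KD/Bmax versus inhibitor regression.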
T1 sequence (Q03137 20-547 limits assumed): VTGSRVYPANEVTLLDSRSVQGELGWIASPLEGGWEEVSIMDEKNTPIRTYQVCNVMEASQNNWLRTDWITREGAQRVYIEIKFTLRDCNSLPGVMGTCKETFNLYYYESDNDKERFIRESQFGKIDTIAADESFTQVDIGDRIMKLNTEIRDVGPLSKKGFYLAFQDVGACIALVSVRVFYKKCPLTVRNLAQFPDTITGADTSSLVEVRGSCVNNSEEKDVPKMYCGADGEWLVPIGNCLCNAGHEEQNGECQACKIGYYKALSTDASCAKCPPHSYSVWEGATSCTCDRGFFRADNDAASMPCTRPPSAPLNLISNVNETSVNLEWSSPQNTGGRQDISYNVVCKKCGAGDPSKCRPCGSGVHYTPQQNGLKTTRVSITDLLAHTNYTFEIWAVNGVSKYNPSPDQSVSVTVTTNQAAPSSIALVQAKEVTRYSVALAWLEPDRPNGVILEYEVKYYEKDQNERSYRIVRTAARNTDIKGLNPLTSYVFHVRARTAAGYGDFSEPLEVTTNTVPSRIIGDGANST

The target of assay [2] is T1, EphA4. Briefly: EphA4 AP binding to immobilized KYL peptide. The method in brief: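 Biotinylated KYL peptide (biotin on the lysine of a C-terminal GSGSK linker) was captured on streptavidin-coated wells, with coating in borate buffer pH 8.7. Test compound (10 μM in 1% DMSO for screening; varied concentrations for confirmation) was added with ~0.35 nM mouse EphA4 ectodomain–AP from NIH3T3 supernatant in TBST. Bound AP was read at 405 nm with 1 mg/ml p-nitrophenylphosphate in SEAP buffer pH 9.8, minus AP-only background. Percent inhibition was taken relative to no-compound wells.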

The next assay concerns the target T2, EphB4 (Homo sapiens, UniProt P54760).
T2 sequence (P54760 16-987): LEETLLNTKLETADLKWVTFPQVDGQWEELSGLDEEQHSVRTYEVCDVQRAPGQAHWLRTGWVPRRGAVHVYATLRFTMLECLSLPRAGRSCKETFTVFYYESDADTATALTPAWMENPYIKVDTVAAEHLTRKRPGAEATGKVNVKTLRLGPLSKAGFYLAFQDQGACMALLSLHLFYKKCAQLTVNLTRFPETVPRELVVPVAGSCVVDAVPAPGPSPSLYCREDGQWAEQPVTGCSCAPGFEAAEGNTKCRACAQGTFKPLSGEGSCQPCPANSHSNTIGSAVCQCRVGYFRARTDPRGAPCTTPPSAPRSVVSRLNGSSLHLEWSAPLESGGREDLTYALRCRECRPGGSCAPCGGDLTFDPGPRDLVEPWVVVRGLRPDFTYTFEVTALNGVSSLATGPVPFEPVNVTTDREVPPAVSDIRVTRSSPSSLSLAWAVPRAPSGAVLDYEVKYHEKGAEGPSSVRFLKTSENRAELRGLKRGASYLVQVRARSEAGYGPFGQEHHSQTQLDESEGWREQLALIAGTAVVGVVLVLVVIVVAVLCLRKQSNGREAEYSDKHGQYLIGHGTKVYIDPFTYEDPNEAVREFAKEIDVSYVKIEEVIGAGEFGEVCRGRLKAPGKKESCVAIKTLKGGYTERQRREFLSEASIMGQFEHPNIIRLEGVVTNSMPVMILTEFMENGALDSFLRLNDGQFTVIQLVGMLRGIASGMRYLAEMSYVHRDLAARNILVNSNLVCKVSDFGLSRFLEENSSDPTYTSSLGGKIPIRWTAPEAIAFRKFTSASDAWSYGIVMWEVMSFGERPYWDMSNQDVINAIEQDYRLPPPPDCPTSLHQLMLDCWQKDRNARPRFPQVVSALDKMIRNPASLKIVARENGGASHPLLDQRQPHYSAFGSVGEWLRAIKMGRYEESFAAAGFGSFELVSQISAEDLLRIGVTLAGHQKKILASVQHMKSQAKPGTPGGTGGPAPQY
Kind of assay: Ephrin-B2 Fc-induced EphB4 phosphorylation in HUVECs. It is filed as cell-based. Conditions: at 50 μM. The procedure, abridged:
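HUVECs were serum-starved 1–2 h and preincubated 15 min with 50 μM test compound (DMSO ≤0.4% final). They were then stimulated 20 min with 0.25 μg/mL ephrin-A1 Fc plus 1.5 μg/mL ephrin-B2 Fc (preclustered with 3-fold anti-Fc), or Fc, with compound present. Lysates were made in modified RIPA with NaF and pervanadate. EphA2 (1 μg antibody) and EphB4 (20 μg antibody) immunoprecipitates were immunoblotted for phosphotyrosine; lysates were probed for receptors and β-actin.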

The test system of a further assay is EphB2. Briefly: Ephrin-B2 Fc-induced EphB2 tyrosine phosphorylation in COS cells. Particulars: relative to concentrations inhibiting other Eph receptors. Type of assay: cell-based. The method in brief:
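Cells were serum-starved 1–2 h and pretreated 15 min with test compound (DMSO ≤0.4% final). They were then stimulated 20 min with compound present: COS cells with 0.8 μg/mL ephrin-B2 Fc, and B16 melanoma cells with 1.5 μg/mL anti-Fc-preclustered ephrin-B2 Fc, or Fc control. Lysates were made in modified RIPA. EphB2 (COS; 7 μg antibody) or EphB4 (B16; 20 μg antibody) was immunoprecipitated, probed for phosphotyrosine, then reprobed for the receptor.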

Assay [3] addresses EphA2 (Homo sapiens, UniProt P29317). Kind of assay: Ephrin-A1 Fc-induced EphA2 tyrosine phosphorylation in PC3 cells. It is filed as cell-based. Conditions: read-out: IC50, EphA2 tyrosine phosphorylation, 0.25 μg/mL ephrin-A1 Fc, ELISA. The method in brief:
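PC3 cells were serum-starved 1 h, given test compound (final DMSO ≤0.4%) for 15 min, then ephrin-A1 Fc for 20 min with compound still present. Lysis was in modified RIPA with NaF and pervanadate. Lysates were split for phospho and total EphA2 ELISA: anti-EphA2 extracellular capture, anti-phosphotyrosine or anti-cytoplasmic EphA2 detection, ABTS read at A405. IC50 was fitted to values normalized to ephrin-only cells.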
(ELISA stands for enzyme-linked immunosorbent assay.)

Assay [4] has as its target EphA2 (Mus musculus, UniProt Q03145). Kind of assay: ELISA, ephrin-A5 AP binding to immobilized EphA2 Fc. Conditions: read-out: IC50 ± SE EphA2 ephrin-A5.
The next assay deals with HUVECs. Kind of assay: Capillary-like tube formation assay, HUVECs on Matrigel. Conditions: 18 hours. Type of assay: cell-based, human. The procedure, abridged:
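HUVECs (2.3 × 10⁴) were seeded on Matrigel-precoated wells in complete HUVEC medium containing test compound or DMSO control and grown for 18 h. Polygons were counted from phase-contrast images, 2–4 pictures from each of 3–6 wells. Counts were compared with DMSO-only wells by one-way ANOVA with Dunnett's post-hoc test.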

EphA2 (Homo sapiens, UniProt P29317), sequence (P29317 24-976): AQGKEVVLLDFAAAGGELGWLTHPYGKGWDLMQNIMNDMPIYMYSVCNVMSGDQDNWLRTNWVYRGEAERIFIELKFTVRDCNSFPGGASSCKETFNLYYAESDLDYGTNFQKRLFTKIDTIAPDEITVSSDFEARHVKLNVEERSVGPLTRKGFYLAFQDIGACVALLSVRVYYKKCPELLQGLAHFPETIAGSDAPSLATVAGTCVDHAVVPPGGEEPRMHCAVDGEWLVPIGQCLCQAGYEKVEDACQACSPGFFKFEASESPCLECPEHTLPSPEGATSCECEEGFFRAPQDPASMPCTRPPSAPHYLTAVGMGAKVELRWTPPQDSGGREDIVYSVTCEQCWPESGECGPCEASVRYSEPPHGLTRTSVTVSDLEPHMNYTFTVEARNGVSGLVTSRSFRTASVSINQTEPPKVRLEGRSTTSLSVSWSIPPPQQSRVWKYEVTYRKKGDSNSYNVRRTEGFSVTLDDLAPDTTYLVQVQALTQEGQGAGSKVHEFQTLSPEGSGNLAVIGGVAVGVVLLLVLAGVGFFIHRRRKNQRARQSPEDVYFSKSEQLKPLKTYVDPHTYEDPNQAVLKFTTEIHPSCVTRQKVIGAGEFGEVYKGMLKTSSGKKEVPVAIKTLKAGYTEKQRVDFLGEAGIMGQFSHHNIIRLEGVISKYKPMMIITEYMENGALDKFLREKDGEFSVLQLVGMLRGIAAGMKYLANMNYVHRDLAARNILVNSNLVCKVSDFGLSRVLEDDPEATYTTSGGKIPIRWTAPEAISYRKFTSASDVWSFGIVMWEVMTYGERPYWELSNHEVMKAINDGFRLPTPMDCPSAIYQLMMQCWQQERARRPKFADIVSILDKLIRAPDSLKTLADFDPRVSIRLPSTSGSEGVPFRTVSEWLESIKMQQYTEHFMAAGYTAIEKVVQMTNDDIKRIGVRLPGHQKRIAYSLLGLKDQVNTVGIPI
EphA2 (Mus musculus, UniProt Q03145), sequence (Q03145 26-538): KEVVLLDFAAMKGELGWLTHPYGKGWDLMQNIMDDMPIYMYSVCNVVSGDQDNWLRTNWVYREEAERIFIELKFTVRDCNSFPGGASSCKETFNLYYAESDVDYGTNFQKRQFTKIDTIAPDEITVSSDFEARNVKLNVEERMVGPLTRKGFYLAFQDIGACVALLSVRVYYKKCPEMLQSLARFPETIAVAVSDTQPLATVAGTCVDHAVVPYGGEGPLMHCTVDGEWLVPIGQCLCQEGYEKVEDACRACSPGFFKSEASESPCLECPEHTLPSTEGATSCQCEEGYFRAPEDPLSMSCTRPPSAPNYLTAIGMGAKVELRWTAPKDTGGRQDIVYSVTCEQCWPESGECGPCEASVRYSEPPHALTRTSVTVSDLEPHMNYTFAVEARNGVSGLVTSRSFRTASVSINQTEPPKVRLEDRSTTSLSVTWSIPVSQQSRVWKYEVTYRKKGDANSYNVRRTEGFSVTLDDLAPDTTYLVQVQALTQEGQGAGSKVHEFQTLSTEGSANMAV

As for `O=C(Oc1cc(O)cc2c1C[C@@H](OC(=O)c1cc(O)c(O)c(O)c1)[C@@H](c1cc(O)c(O)c(O)c1)O2)c1cc(O)c(O)c(O)c1` [epigallocatechin-3,5-digallate], the “reversibility of inhibition of EphA4-ephrin-A5 binding” value on EphA4 [1] (compound washed out before adding ephrin-A5 AP) is on record as “reversible”. Further, the IC50 at EphA4 [1] (read-out: IC50, inhibition of EphA4-ephrin-A5 binding (text)) was 8 µM; at EphA4 [1] (read-out: IC50, inhibition of EphA4-ephrin-A5 binding (text), listed as Epigallocatechin-3,5-digallate), less than 10 µM; at EphA4 [1] (read-out: IC50 ± SE EphA4 ephrin-A5), 7.4 ± 1.8 µM; at EphA4 [2] (read-out: IC50 ± SE EphA4 KYL) it was 1.5 ± 0.13 µM; at EphA2 [3] it was 90 µM and ~90 µM; on EphA2 [4] it was 40 ± 3.8 µM. On EphA4 [1] (similar Bmax, increasing KD), the “mode of inhibition of ephrin-A5 binding to EphA4” value is recorded as “competitive inhibitors”. Further, the “(% Inhib.) EphA4 KYL” value at EphA4 [2] (screen, compounds at 10 μM) is 58%. For the same compound, the “EphB4 phosphorylation in HUVECs” value at EphB4 is on record as “strongly inhibits”. Further, in the assay on EphB2, the “inhibition of EphB2 phosphorylation” value is on record as “at higher concentrations”. The capillary-like tube formation result with HUVECs (20 μM to 200 μM) was “dose-dependent inhibitory effect”; in the assay with HUVECs (at 50 μM), “inhibit”.
